Results from PMC5746459 (Journal of medicinal chemistry, 2017).
“Also recorded” adds a separate entry of the source. Counter-ions that a name gives are not always drawn.

Experiments:
[1] = molecular target: human DAT (hDAT) WT (Homo sapiens, UniProt Q01959); assay: [3H]DA uptake inhibition in COS7 cells transiently expressing DAT WT; format: cell-based
[2] = test system: Swiss Webster mice; assay: Locomotor activity in mice; format: in vivo, mouse; conditions: i.p., 1 h session; for effect on locomotor activity: cocaine 5–40 mg/kg, 10a 3–56 mg/kg
[3] = test system: Swiss Webster mice; assay: Drug discrimination, mice trained to discriminate cocaine from saline; format: in vivo, mouse; conditions: for overall group response rate, % of control performance: mice, drug discrimination sessions, all doses tested
[4] = test system: mice; conditions: previous studies; cited from earlier work
[5] = Phase I metabolic stability in mouse liver microsomes; format: in vitro ADME; conditions: mouse liver microsomes with and without NADPH
Procedure, shortened: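 Test compound at 10 uM final was incubated in triplicate with 0.5 mg/mL mouse liver microsomes in 100 mM potassium phosphate, pH 7.4. The NADPH regenerating system contained 1.3 mM NADPH, 3.3 mM glucose 6-phosphate, 3.3 mM MgCl2, 0.4 U/mL glucose-6-phosphate dehydrogenase and sodium citrate. Reactions were started by adding microsomes, with cofactor-free controls. Percent remaining over time was measured by LC/MS/MS; mean ± S.E.M., n=3 per time point.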

Sequence of human DAT (hDAT) WT (Q01959 whole entry): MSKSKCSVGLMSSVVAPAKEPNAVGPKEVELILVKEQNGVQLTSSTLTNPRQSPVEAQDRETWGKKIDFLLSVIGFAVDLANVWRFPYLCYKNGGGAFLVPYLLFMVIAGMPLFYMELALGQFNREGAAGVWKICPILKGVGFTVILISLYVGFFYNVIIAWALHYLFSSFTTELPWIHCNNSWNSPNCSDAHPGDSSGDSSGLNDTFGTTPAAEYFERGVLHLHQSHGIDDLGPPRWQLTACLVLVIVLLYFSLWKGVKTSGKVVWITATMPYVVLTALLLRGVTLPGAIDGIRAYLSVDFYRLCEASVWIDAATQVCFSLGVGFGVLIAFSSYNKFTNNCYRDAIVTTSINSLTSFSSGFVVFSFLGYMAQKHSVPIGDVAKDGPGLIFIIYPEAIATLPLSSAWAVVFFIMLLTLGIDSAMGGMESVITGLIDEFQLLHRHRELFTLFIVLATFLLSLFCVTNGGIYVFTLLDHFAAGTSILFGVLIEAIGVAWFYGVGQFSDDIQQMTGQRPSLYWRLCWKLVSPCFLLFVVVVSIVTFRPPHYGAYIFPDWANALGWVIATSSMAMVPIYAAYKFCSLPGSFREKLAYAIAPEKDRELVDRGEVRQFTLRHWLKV

Question: With CN1[C@H]2CC[C@@H]1[C@@H](c1cc(-c3ccccc3)no1)[C@H](OC(c1ccc(F)cc1)c1ccc(F)cc1)C2 [S-(+)-19a, S-(+)-2β-(3-Phenylisoxazol-5-yl)-3α-[bis(4-fluorophenyl)methoxy]tropane] as the compound, how does the Ki ([1]; read-out: DAT WT Ki, [3H]DA uptake inhibition, COS7 cells transiently expressing DAT WT, mean [s.e.m. interval]) read?
Answer: 212 nM

Question: For COC(=O)[C@H]1[C@@H](OC(=O)c2ccccc2)C[C@@H]2CC[C@H]1N2C [compound 1, cocaine, reference compound], which “maximum locomotor activity, % of activity counts compared to vehicle” value ([2]; 20 and 40 mg/kg) is on record?
Answer: ≈ 300%

Question: What about the “effect on locomotor activity” value [2] of the same compound?
Answer: dose-dependently increased locomotion

Question: And the “overall group response rate, % of control performance” value [3]?
Answer: ≥ 50%

Question: Which “DA uptake inhibition potency relative to cocaine (times higher)” value [1] does the source give for CN(C)CCN1C2CCC1CC(NC(c1ccc(F)cc1)c1ccc(F)cc1)C2 (stereo not shown) [10b, N-(Bis(4-fluorophenyl)methyl)-8-(2-(dimethylamino)ethyl)-8-azabicyclo[3.2.1]octan-3-amine Oxalate] here?
Answer: > 4

Question: With Cc1ccc(-c2cc(C3C(c4ccc(Cl)cc4)CC4CCC3N4C)on2)cc1 (stereo not shown) [compound 6] as the compound, how does the “stimulation of locomotor activity” value [4] read?
Answer: does stimulate locomotion

Question: With Cc1ccc(C2CC3CCC(C2c2cc(-c4ccc(Cl)cc4)no2)N3C)cc1 (stereo not shown) [compound 5] as the compound, how does the “stimulation of locomotor activity” value [4] read?
Answer: fails to stimulate locomotor activity in mice

Question: With CN(C)CCN1C2CCC1CC(OC(c1ccc(F)cc1)c1ccc(F)cc1)C2 (stereo not shown) [10a, 2-(3-(bis(4-fluorophenyl)methoxy)-8-azabicyclo[3.2.1]octan-8-yl)-N,N-dimethylethanamine Oxalate] as the compound, how does the “effect on locomotor activity” value [2] read?
Answer: None of the doses of 10a significantly increased activity counts more than vehicle; also recorded: failed to produce a significant increase in locomotor activity; also recorded: did not significantly increase locomotor activity

Question: What about the “DA uptake inhibition potency relative to cocaine (times higher)” value [1] of the same compound?
Answer: > 4

Question: What about the “Phase I metabolic stability” value [5] of the same compound?
Answer: complete stability under all conditions

Question: What about the “substitution for cocaine discriminative stimulus” value ([3]; mice trained with cocaine 10 mg/kg vs saline, 5 or 30 min pretreatment) of the same compound?
Answer: failed to substitute for cocaine; also recorded: did not generalize to the cocaine discriminative stimulus

Question: And the “overall group response rate, % of control performance” value [3]?
Answer: ≥ 50%

Question: With NCCc1ccc(O)c(O)c1 [Dopamine, reference compound] as the compound, how does the Km ([1]; read-out: DAT WT, Dopamine (kM), [3H]DA uptake, COS7 cells transiently expressing DAT WT, mean [s.e.m. interval]) read?
Answer: 0.999 µM
